Experimental data taken from ChEMBL document CHEMBL1125745, “Unsaturated and carbocyclic nucleoside analogues: synthesis, antitumor, and antiviral activity” (J Med Chem, 1991).

What was measured:
[1] = test system: L1210; assay: Inhibitory activity against murine leukemia L1210 cells; assay type: functional, cell-based; conditions: Mus musculus
[2] = Cytotoxicity was evaluated against low malignancy line at 1000 ug/disk.; assay type: functional
In short: (§1)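 Disk zone assay: analogue dilutions on 6.5 mm paper disks were placed on dishes with a 0.8% agar bottom layer and a 0.44% soft-agar top layer of tumor cells (≤1 × 10^5/plate) in Fishers-CMRL-1066 with 12% horse serum. Plates were incubated 6-10 days and the inhibition zone was measured by microscope; 200 zone units = 6 mm.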

[3] = test system: PO3; assay: Cytotoxicity was evaluated against PO3 cell line at 1000 ug/disk.; assay type: functional, Mus musculus; in short: as §1
[4] = test system: L1210; assay: Cytotoxicity was evaluated against L1210 leukemia cell line at 1000 ug/disk.; assay type: functional, Mus musculus; in short: as §1
[5] = species on record: Homo sapiens; assay: Cytotoxicity was evaluated against C116 human solid tumor at 1000 ug/disk.; assay type: functional; in short: as §1
[6] = test system: MC-38; assay: Cytotoxicity was evaluated against C38 solid tumor of mouse at 1000 ug/disk.; assay type: functional; in short: as §1
[7] = species on record: Mus musculus; assay: Concentration that reduces Rauscher murine leukemia virus titer by 50%; assay type: functional, organism-based
In short: (§2)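 SC-1 cells (1 × 10^4/well) were pretreated with polybrene, infected 2 h at 37 °C with F-MuLV or R-MuLV in EMEM-5 with 8 µg/mL polybrene, washed, and refed with analogue for 72 h. They were then UV-irradiated and overlaid with XC cells (2 × 10^5) for 48 h, fixed and stained with crystal violet. Multinucleated cells were counted and EC50 was taken by linear regression versus untreated cultures.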

[8] = Selectivity index is the ratio of IC50 to EC50 of F-MuLV.; assay type: functional
[9] = Selectivity index which is the ratio of IC50 to EC50 of R-MuLV.; assay type: functional
[10] = species on record: Mus musculus; assay: Concentration that reduces Friend murine leukemia virus titer by 50%; assay type: functional, organism-based; in short: as §2
[11] = species on record: Mus musculus; assay: (§3) Inhibition of incorporation of labeled precursor into macromolecules of noninfected SC-1 cells with the compound at a concentration 300 uM determined against leucine.; assay type: functional
In short: (§4)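 SC-1 cells seeded in 24-well trays at 1 × 10^4 cells/mL, incubated overnight at 37 °C, then exposed to analogue for 72 h at 37 °C. Labeled thymidine (2.5 µCi), [3H-5,6]uridine or [3H-4,5]leucine was added. After 4 h, cells were washed with cold PBS, lysed in 1% SDS/0.01 M EDTA/0.01 M Tris pH 7.7, and lysates were dried on GF/B filters. Result given as % of untreated incorporation.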

[12] = species on record: Mus musculus; assay: (§5) Inhibition of incorporation of labeled precursor into macromolecules of noninfected SC-1 cells with the compound at a concentration 300 uM determined against thymidine; assay type: functional; in short: as §4
[13] = species on record: Mus musculus; assay: Cytotoxicity was evaluated and represented as IC50.; assay type: functional
In short: (§6)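 SC-1 cells (1 × 10^4 cells/mL) were seeded, incubated overnight at 37 °C, refed with EMEM-10 and given diluted analogue in triplicate for 72 h at 37 °C. Cells were trypsinized and counted in a Coulter counter. The mean of three wells gave percent of control count, and IC50 was calculated by linear regression.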

[14] = species on record: Mus musculus; assay: (§7) Inhibition of incorporation of labeled precursor into macromolecules of noninfected SC-1 cells with the compound at a concentration 100 uM determined against thymidine; assay type: functional
In short: (§8)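 Noninfected SC-1 cells were incubated with analogue as in the cytotoxicity setup, and [3H]thymidine, [3H]uridine or [3H]leucine was added. After 4 h, wells were washed with ice-cold PBS and cells were lysed in 1% SDS, 0.01 M EDTA, 0.01 M Tris pH 7.7. Lysates were dried on glass-fiber filters, and label is expressed as percent of incorporation in untreated cells.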

[15] = species on record: Mus musculus; assay: (§9) Inhibition of incorporation of labeled precursor into macromolecules of noninfected SC-1 cells with the compound at a concentration 300 uM determined against uridine.; assay type: functional; in short: as §4
[16] = species on record: Mus musculus; assay: (§10) Inhibition of incorporation of labeled precursor into macromolecules of noninfected SC-1 cells with the compound at a concentration 100 uM determined against leucine.; assay type: functional; in short: as §8
[17] = species on record: Mus musculus; assay: (§11) Inhibition of incorporation of labeled precursor into macromolecules of noninfected SC-1 cells with the compound at a concentration 100 uM determined against uridine.; assay type: functional; in short: as §8
[18] = species on record: Mus musculus; assay: Cytotoxicity was evaluated; assay type: functional; in short: as §6
[19] = test system: PO3; assay: Cytotoxicity was evaluated against PO3 cell line at 1000 ug/disk.
[20] = as §3; assay type: functional; in short: as §4
[21] = as §5; assay type: functional; in short: as §4
[22] = as §7; assay type: functional; in short: as §8
[23] = as §9; assay type: functional; in short: as §4
[24] = as §10; assay type: functional; in short: as §8
[25] = as §11; assay type: functional; in short: as §8

Nc1ccn([C@@H]2O[C@H](CO)[C@@H](O)[C@@H]2O)c(=O)n1 [CYTARABINE]
IC50 [1]: 0.08 µM

Nc1ncnc2c1ncn2C1C=CCO1 (stereo not drawn)
Cytotoxicity [2]: 500
Cytotoxicity [3]: 320
IC50 [1]: > 500 µM
Cytotoxicity [4]: 520
Cytotoxicity [5]: 460
Cytotoxicity [6]: 400

Nc1ncnc2c1ncn2CC#CCO
EC50 [7]: 156 µM
SI [8]: 1.7
SI [9]: 2.6
IC50 [1]: 490 µM
EC50 [10]: 245 µM
Precursor inhibition [11]: 75%
Precursor inhibition [12]: 36%
IC50 [13]: 407 µM
Precursor inhibition [14]: 60%
Precursor inhibition [15]: 66%
Precursor inhibition [16]: 88%
Precursor inhibition [17]: 67%

Nc1ncnc2c1ncn2/C=C/CCO
EC50 [7]: 181 µM
SI [8]: 2.4
SI [9]: 1.7
IC50 [1]: 100 µM
EC50 [10]: 127 µM
IC50 [18]: 304 µM

Nc1ncnc2c1ncn2C=C=CCO
EC50 [7]: 87.3 µM
SI [8]: 1.4
SI [9]: 1.9
Cytotoxicity [19]: 0
IC50 [1]: 150 µM
EC50 [10]: 124 µM
Cytotoxicity [4]: 160
Precursor inhibition [20]: 79%
IC50 [18]: 168 µM
Precursor inhibition [21]: 46%
Precursor inhibition [22]: 80%
Precursor inhibition [23]: 105%
Precursor inhibition [24]: 94%
Precursor inhibition [25]: 107%

O=c1[nH]c(=O)n2c3c1ncn3CC=CC2
IC50 [1]: > 1000 µM

NC(=O)c1ncn([C@@H]2O[C@H](CO)[C@@H](O)[C@H]2O)n1 [RIBAVIRIN]
EC50 [7]: 32.1 µM
SI [8]: 6.3
SI [9]: 1.6
EC50 [10]: 8.3 µM
IC50 [18]: 52 µM

Cc1cn(CC#CCO)c(=O)[nH]c1=O
IC50 [1]: > 500 µM

Nc1ncnc2c1ncn2C/C=C/CO
IC50 [1]: 125 µM

NC1=NC(N)c2c(ncn2CC#CCO)N1 (stereo not drawn)
IC50 [1]: 200 µM
